Only some compounds are listed: those with a hit (about 27% of all), similar ones and a draw of the others.
Cav3 T inh: inhibitors of human Cav3.2 T-type calcium channel. B-score at 10 µM. Cav3.2-expressing cells, Fluo-4 calcium fluorescence FDSS; stronger effect = lower value. 100,000 tested, 4% active. AID 449739. O95180;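 active = single-dose well whose peak fluorescence ratio is a statistical outlier from its plate by either plate-standardised score or position-corrected B-score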
CYP2C9 act: CYP2C9 (human) activation; P11712; recombinant CYP2C9, luciferin-H conversion, luminescence; stronger effect = higher value; factor 1 = untreated enzyme, 0 = blocked; activation factor at 5 µM; 96,000 tested, 1.4% active; AID 1024;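 active = activation factor of 2 or more for CYP2C9 at a 5 µM dose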
HIV Rev-RRE inh: inhibitors of HIV-1 Rev-RRE RNA interaction | P05866 | Rev peptide-RRE RNA binding, FRET | inhibition, % at 8 µM | 97,000 tested, 0.79% active | AID 704;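 active = inhibition above the screen-wide mean plus 3 SD, cut at about 35% in these data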
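Assay system: Rev peptide and RRE RNA, both fluorescently labelled; times: 5 min preincubation and 15 min binding, 25 °C; detection: FRET, ex 480 nm, em 540 and 671 nm; read-out basis: % inhibition from 671/540 nm acceptor-to-donor ratio, scaled between controls; benchmarks: DMSO low control, neomycin B high control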
CYP2C19 activ: increases human CYP2C19 enzyme activity. activation factor at 5 µM. recombinant CYP2C19, luciferin-H EGE luminescence; stronger effect = higher value; 0 = fully inhibited enzyme, 1 = untreated enzyme. 96,000 tested, under 10 active;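 active = activation factor of at least 2 at 5 µM in the primary screen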
CYP2C9 inh: human CYP2C9 inhibition; P11712; CYP2C9 Supersomes, luciferin-H conversion, luminescence; inhibition, % at 5 µM; 96,000 tested, 20% active;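 active = blocking of liver enzyme CYP2C9 beyond about 50% at 5 µM, limit read from the data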
CYP2C19 inh: inhibitors of human CYP2C19. CYP2C19 Supersomes, luciferin-H EGE luminescence, 30 min. inhibition, % at 5 µM. 96,000 tested, 21% active;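 active = CYP2C19 inhibition above a set limit at 5 µM in the primary screen, cut at about 50% in these data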
Large screens that a line does not name were inactive.

COC(=O)/C(=C\c1c(OC)cc(OC)cc1OC)C(=O)c1ccc2c(c1)OCO2	none (no result: CYP2C9 act, HIV Rev-RRE inh, CYP2C19 activ, CYP2C9 inh, CYP2C19 inh)
O=C(CN1CCC(C(O)(c2ccccc2)c2ccccc2)CC1)Nc1ccccc1	Cav3 T inh -2.36, CYP2C9 inh 78.2
O=C(NCCc1c[nH]c2ccccc12)Nc1cccc2ccccc12	CYP2C19 inh 86.1
Cc1cc(C)c(S(=O)(=O)N2CCN(c3ccc([N+](=O)[O-])c(NCc4ccco4)c3)CC2)c(C)c1	CYP2C9 inh 53
CCCCCNc1nc(-c2ccccc2)cs1	CYP2C9 inh 64, CYP2C19 inh 76
N#Cc1c(NCCN)nc(NCc2ccccc2)c2c1CCN(Cc1ccccc1)C2	CYP2C9 inh 95.2, CYP2C19 inh 87.6
CCOC(=O)C1CCCN(c2cc(C)nc3cc(-c4ccc(F)cc4)nn23)C1 (stereo not given)	CYP2C9 inh 67
O=C(c1ccco1)N1CCN(C(=O)c2cccs2)CC1	CYP2C19 inh 52
CC1(C)Cc2c(ccc3ccccc23)/C(=C/C(=O)N2CCCCC2)N1	none (no result: Cav3 T inh)
COc1ccc(-c2cc(CCCC(=O)NCCc3ccc(OC)cc3OC)no2)cc1	none (no result: CYP2C9 act, CYP2C19 activ, CYP2C9 inh, CYP2C19 inh)
CN=C1CC(C)(C)CC(=O)/C1=C(/O)CCC(=O)NC	none (no result: CYP2C9 act, CYP2C19 activ, CYP2C9 inh, CYP2C19 inh)
Cn1c(=Nc2ccccc2)sc2ccccc21	CYP2C19 inh 81
O=C(O)CC(C(=O)Nc1ccc(Cl)c(Cl)c1)C1CCCO1 (stereo not given)	none
Cc1cc(C)n(CC(O)Cn2c3ccccc3c3ccccc32)c(=O)n1 (stereo not given)	CYP2C9 inh 72, CYP2C19 inh 84
CC1CCN(C(=S)NC2CCCCC2)CC1	CYP2C19 inh 70.3
COc1ccc(C(c2nnnn2C2CCCC2)N2CCC(C)CC2)cc1 (stereo not given)	Cav3 T inh -4.4, CYP2C9 inh 69, CYP2C19 inh 82
S=C(c1ccccc1)N(c1ccccc1)c1ccccc1	CYP2C19 inh 94
CCN1C(=O)/C(=C2\C=Cc3ccccc3N2CC)OC1=S	none (no result: CYP2C9 act, CYP2C19 activ, CYP2C9 inh, CYP2C19 inh)
COc1ccc2nc(Nc3nc(CSc4nnnn4-c4ccccc4)cc(=O)[nH]3)nc(C)c2c1	none
Cc1ccsc1C(=CCCN1CCC[C@@H](C(=O)O)C1)c1sccc1C	none (no result: CYP2C9 act, HIV Rev-RRE inh, CYP2C19 activ, CYP2C9 inh, CYP2C19 inh)
CCCC(=O)Nc1nc(-c2ccc3c(c2)OCCO3)cs1	CYP2C9 inh 85.6
CCOc1ccc(S(=O)(=O)Nc2cccc(Cl)c2)cc1	Cav3 T inh -3.7 (no result: CYP2C9 act, CYP2C19 activ, CYP2C9 inh, CYP2C19 inh)
COc1ccc(OC)c(CNCCNC(=O)c2ccco2)c1	CYP2C19 inh 73.1
O=C(COC(=O)c1ccccn1)Nc1nccs1	none
Cn1c(=NC(=O)CCl)sc2ccccc21	none
CC1(C)Cc2c(C#N)c(SCC(=O)c3ccccc3)nc(N3CCCC3)c2CO1	none (no result: Cav3 T inh, CYP2C9 act, CYP2C19 activ, CYP2C9 inh, CYP2C19 inh)
COc1ccc(C2=Nn3c(nnc3C3CCCCC3)SC2)cc1OC	CYP2C9 inh 72, CYP2C19 inh 64
COc1ccc(NC(=O)c2ccco2)cc1N	none
Cn1c(N2CCN(C(=O)C34CC5CC(CC(C5)C3)C4)CC2)nc2ccccc21	none (no result: Cav3 T inh, HIV Rev-RRE inh)
O=C1Nc2cc(Cl)cnc2N2CCCC12 (stereo not given)	CYP2C9 inh 83 (no result: HIV Rev-RRE inh)
Cc1c(C(=O)NCc2ccccc2)c(-c2ccccc2)nn1-c1ccccc1	none
CCOc1ccccc1C(=O)NC(C(=O)Nc1ccccc1N1CCOCC1)C(C)C (stereo not given)	CYP2C9 inh 73
CCOC(=O)c1c(NC(=O)CCN2C(=O)c3ccccc3C2=O)sc(C(=O)OC(C)C)c1C	CYP2C9 inh 60.0
Cc1c(C(C)(C)C)c(C=S)n2ccccc12	none
COc1ccc(OCCOCCN2CCc3ccccc3C2)cc1	CYP2C19 inh 59
N#Cc1c(C(F)(F)F)cc(-c2ccc(Cl)c(Cl)c2)nc1SCCN1CCOCC1	none
O=C(CSc1nnc(SCC(=O)c2ccco2)s1)c1ccco1	none (no result: Cav3 T inh)

Screening results as filed in PubChem.
